Hits are enriched below; roughly 2% of the tested compounds scored in any of these assays.
NR2E3 ag-1: activates human photoreceptor nuclear receptor NR2E3; hit rate 0.12% among 320,000; GST-NR2E3/biotin-RetCOR TR-FRET, 1536-well; inhibition of corepressor binding, % at 4.78 µM;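 active = percent inhibition above the cutoff of mean plus 3 SD of all tested compounds, set per screening campaign, cut at about 20% in these data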;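 also: 0% = DMSO wells and 100% = biotin wells as full block of FRET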
Target sequence (Q9Y5X4 whole entry, looked up): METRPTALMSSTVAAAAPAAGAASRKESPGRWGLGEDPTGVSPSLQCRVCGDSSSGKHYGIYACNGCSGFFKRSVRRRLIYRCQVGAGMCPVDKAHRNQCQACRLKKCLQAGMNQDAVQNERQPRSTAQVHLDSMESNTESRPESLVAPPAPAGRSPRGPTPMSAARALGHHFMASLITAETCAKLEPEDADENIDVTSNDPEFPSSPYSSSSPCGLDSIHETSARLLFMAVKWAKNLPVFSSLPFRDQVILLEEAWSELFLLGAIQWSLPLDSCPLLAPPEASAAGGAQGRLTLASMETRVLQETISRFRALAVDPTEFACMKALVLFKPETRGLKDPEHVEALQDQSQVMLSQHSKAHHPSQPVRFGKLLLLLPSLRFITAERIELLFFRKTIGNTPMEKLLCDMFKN
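Test system – NR2E3–RetCOR corepressor complex · Quantity – NR2E3 fusion 1.35 nM · Buffer or medium – Tris pH 7.5 · Incubation – Compound–protein incubation for 5 h at 4 °C · Technique – TR-FRET, Eu(K)-anti-GST donor, streptavidin-D2 acceptor, ex 340, em 617/671 nm · Evaluation – percent inhibition of 671/617 nm emission ratio versus biotin and DMSO controls · Plate – 1536-well format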
GAA850 FXN act: activators of GAA850 frataxin (FXN) promoter; HEK293 lucGAA850 FXN promoter luciferase reporter, 24 h; percent of 10 µM SAHA response; activation, % at 6 µM; hit rate 0.56% among 360,000; AID 540364;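 active = activation above the average of all compounds screened plus 3 SD, cutoff fixed separately per campaign, cut at about 7.5% in these data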;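 also: 0% = DMSO wells and 100% = 10 µM SAHA wells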
Myeloid diff 2: compounds promoting myeloid differentiation; ER-HoxA9 myeloid progenitors, lysozyme-GFP differentiation, flow cytometry; calls only at 10 µM; AID 624256; hit rate 1% among 360,000;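 active = normalized GFP-positive differentiation at or above the plate's own cutoff, the solvent-only control mean plus 3 SD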;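 also: cells exposed to compound for four days before flow analysis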
T cell HTS: T cell immune modulators affecting CD8 T cell-vesicle binding; hit rate 0.068% among 330,000; response (vesicle binding), % at 7 µM; AID 2052; 2C CD8+ T cell-vesicle binding, flow cytometry; active compounds read low;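 active = response, share of CD8 T cells binding vesicles, and their 90th percentile fluorescence all below set limits, cut at about 80% in these data, passing the limit was not always enough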;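 also: values below 100% mean blocked vesicle binding to the CD8+ T cells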
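Benchmarks: naked versus QL9-loaded vesicles / Assay system: purified 2C TCR transgenic mouse naive CD8+ T cells / Technique: high-throughput flow cytometry with anti-B7-1 and anti-CD8 staining / Timing: Cell–vesicle co-incubation 1.5 h at 37 °C, staining 20 min on ice / Read-out: percent CD8+ FL2 mean versus row control / Probe or stimulus: QL9-loaded Drosophila micro-vesicles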
NR2E3 ag-2: agonists of human NR2E3 nuclear receptor | AID 602229 | CHO-S Gal4-NCOR/VP16-NR2E3 two-hybrid, luciferase | inhibition of corepressor binding, % at 3.98 µM | Q9Y5X4 | hit rate 0.35% among 360,000;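 active = inhibition above the mean of all tested compounds plus 3 SD, cut at about 70% in these data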;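 also: 0% = DMSO with NR2E3 transfected cells and 100% = cells lacking NR2E3 construct; higher means lower luciferase signal from less NR2E3 corepressor binding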
* hit, by the source's call; i = inactive; · = not tested or not shown; + = active, no number.

SMILES | NR2E3 ag-1 | GAA850 FXN act | Myeloid diff 2 | T cell HTS | NR2E3 ag-2
CCCOc1ccccc1OCC(=O)Nc1cc(Cl)ccc1-n1cncn1 | -1 | 2 | i | 285 | 19
COc1ccc([N+](=O)[O-])cc1NC(=O)C(C)Sc1nc(-c2ccccc2)cs1 (stereo not given) | 0 | 3 | i | 0.0* | -12
C#CCOCC1CNC(=S)O1 (stereo not given) | · | -2 | i | · | -12
O=C(COC(=O)CNC(=O)c1ccc(Cl)cc1)Nc1cccc(S(=O)(=O)N2CCCC2)c1 | -5 | 1 | i | 183 | -8
CCc1nc2ccc(C(=O)Nc3cc(-c4ccccc4)ccc3OC)cn2c1N(C)Cc1ccc(OC)cc1 | · | 4 | i | · | 6
CC1CCCC(NC(=O)COC(=O)c2cccs2)C1C (stereo not given) | 0 | 0 | i | 281 | -12
Cc1cccc(N2CCN(C(=O)c3ccc4c(c3)NC(=O)C(CSCc3cccc(F)c3)N4)CC2C)c1 (stereo not given) | 0 | 1 | + | 550 | 8
N#C/C(=C\c1ccc(N2CCCCC2)o1)C(N)=O | -11 | 1 | i | 171 | -19
O=C(NC1CCCC1)c1cc(-c2ccccc2O)on1 | 4 | 4 | i | 346 | -130
Cc1cc(Nc2cccc([N+](=O)[O-])c2)c2ccccc2n1 | 1 | 5 | i | 235 | -34
O=C(/C=C/c1cn(CC(O)CN2CCCCC2)c2ccccc12)c1cccs1 (stereo not given) | -3 | -3 | + | 193 | -12
COCCNc1nc(-c2ccccc2F)c2sc(-c3ccccc3)cc2n1 | · | -5 | i | · | -65
COc1ccc(CN(C)C[C@H]2OCCCC[C@@H](C)Oc3ccc(NS(C)(=O)=O)cc3C(=O)N([C@H](C)CO)C[C@@H]2C)cc1 | · | 0 | i | · | -23
N=c1n(Cc2ccccc2)c2ccccc2n1CC(O)c1ccco1 (stereo not given) | 0 | 2 | + | 148 | 19
Cn1ccc2ccc(C3=CC(=O)C[C@H](c4ccc(F)cc4)C3)cc21 | 2 | 1 | i | 405 | 1
Cc1cc(-c2ccco2)c(C#N)c2nc3ccccc3n12 | -1 | 4 | + | 309 | -44
Cc1cc(C(=O)N2CCC2(C)C(=O)NCCC#N)nn1C (stereo not given) | · | -1 | i | · | 1
Cc1noc(C)c1-c1ccc(C(=O)NCCC(F)(F)F)c2occc12 | · | 0 | i | · | -3
CCCCN1C(=O)/C(=C/C=C2\Oc3ccccc3N2CC)SC1=S | · | 3 | + | · | -8
Cc1cccc(-n2ccc(=O)c(C(=O)Nc3ccc(S(=O)(=O)Nc4nccs4)cc3)n2)c1 | 1 | 2 | + | 195 | -8
CC(C)NC(=S)NC(=O)c1ccc(-c2ccccc2)cc1 | -1 | -1 | i | 238 | -58
Cc1c(CC(=O)O)c(=O)oc2c(C)c(OCc3nn[nH]n3)ccc12 | 1 | 1 | + | 509 | -12
CSc1nsc(/C=C/Nc2ccc(C)cc2)c1C#N | 1 | 0 | + | 352 | -25
COc1ccc(C(=O)NNC(=O)CSc2nnnn2C)cc1 | -1 | 1 | i | 62* | 15
Cc1cc(Cl)c(C)c(S(=O)(=O)N2CCN(CC(=O)N3CCOCC3)CC2)c1Cl | 5 | 4 | + | 594 | 0
SMILES | NR2E3 ag-1 | GAA850 FXN act | Myeloid diff 2 | T cell HTS | NR2E3 ag-2
COc1cc(C(C[N+](=O)[O-])c2c(C)[nH]c3ccccc23)cc(OC)c1OC (stereo not given) | 1 | -1 | i | 863 | -22
O=C(NC1CCCCC1)c1c(O)nc2sccn2c1=O | -1 | 3 | i | 413 | -13
O=C1NN(c2ccccc2)C(=O)/C1=C\c1cccn1-c1ccc(Cl)c([N+](=O)[O-])c1 | -3 | -1 | + | 405 | -36
O=C(/C(=C(\[O-])c1ccccc1)[n+]1ccc2ccccc2c1)c1ccccc1 | -1 | 4 | + | 452 | -47
COc1cccc(OC)c1C(=O)Nc1sc2c(c1C(N)=O)CCN(Cc1ccccc1)C2 | 2 | -6 | i | 277 | 3
N#C/C(=C\c1ccc(N2CCCCC2)o1)C(=O)Nc1cccc(Br)c1 | -3 | 7 | + | 81 | -131
CCC(C)Sc1cc(-c2nc3cc(C)ccn3c2NC2CCCCC2)ccc1OC (stereo not given) | · | 1 | + | 308 | -29
FC(F)(F)c1nnc2ccc(-n3ccnc3)nn12 | 4 | 0 | i | 488 | -23
O=[N+]([O-])c1ccccc1-c1ccc(C(=S)N2CCCC2)o1 | -3 | 2 | + | 374 | -47
Nc1cc2c3c(cccc3c1)C(=O)N(CCN1CCCC1)C2=O | -12 | 2 | + | 216 | -41
CC(=O)CC(c1ccccc1)S(=O)(=O)c1ccc([N+](=O)[O-])cc1 (stereo not given) | 4 | -1 | + | 275 | -5
CCCCN(C(=O)NC(=O)Nc1nc2ccc(OC)cc2s1)S(C)(=O)=O | 0 | 9.5* | i | 642 | -59
C[C@H](CO)N1C[C@H](C)[C@@H](CN(C)Cc2cccc3c2OCCCO3)OCc2cnnn2CCCC1=O | · | 0 | i | · | -37
Cc1ccc(NC(=O)CCc2nnc3ccc(NCc4ccco4)nn23)cc1F | -1 | 1 | + | 255 | -30
CCCCCOc1ccc(C(C)(O)C(CN2CCOCC2)c2ccccc2)cc1 (stereo not given) | -1 | -2 | i | 197 | -26
COc1ccc(C(CNC(=O)c2[nH]c(C)c(C(C)=O)c2C)N2CCOCC2)cc1 (stereo not given) | 0 | 0 | i | 174 | -10
CC(C)(Oc1ccc(Cl)cc1)C(=O)NC1CC1 | 3 | 2 | i | 285 | 16
O=C(NCc1ccc(F)cc1F)[C@@H]1CCCN1C(=O)[C@@H]1CCCN1C(=O)c1cccs1 | · | · | i | · | -7
CC(=NNC(=S)N1CCN(c2ccccn2)CC1)c1ccccn1 | · | 0 | · | · | 4
CSCC[C@H](NC(=O)Cc1ccc(Cl)cc1)C(=O)N1CCC2(CC1)NCCc1[nH]cnc12 | -2 | 0 | + | 326 | -18
CCCNC(=O)c1ccc(N2CCC3(CC2)CC(c2ccccc2)=NO3)c(NC(=O)c2ccccc2)c1 | 6 | -3 | + | 336 | 4
c1ccc(-c2cnn3c(-c4ccccc4)c(-c4ccccc4)nc3n2)cc1 | · | 2 | + | · | 1
O=C(Nc1ccncc1)c1cccc(S(=O)(=O)N2CCc3ccccc32)c1 | 6 | -2 | + | 283 | -1
CCOc1ccc(N2C(=O)CS/C2=C(\C(Cl)=C(Cl)Cl)[N+](=O)[O-])cc1 | 0 | -4 | + | 764 | -14
Cc1ccc(CCC2C3=C(CCCC3=O)OC3=C2C(=O)CCC3)cc1 | 0 | 1 | i | 0.0* | 1
CC(=O)Nc1c2c(nn1-c1ccccc1)CSC2 | 2 | 2 | i | 260 | -8
CN1CCc2c(sc(NC(=O)c3ccc(S(=O)(=O)N4CCCCCC4)cc3)c2C(N)=O)C1 | -1 | 3 | + | 171 | -31

Compound activity deposited in PubChem by several laboratories.
